In publication PMC10195017 (Journal of Immunotherapy and Precision Oncology, 2023):
“Also recorded” adds a separate entry of the source. Where two headings read alike, the source gives them in different places.

Key:
Tregs [1] = conditions: mice; 8 mg/kg twice a day IP and 16 mg/kg every day IP; cited from earlier work
[2] = Plasma pharmacokinetics in male C57BL/6J mice after a single dose; assay type: in vivo; conditions: non-tumor-bearing animals
[3] = Octanol-water partition coefficient; assay type: physicochemical
Caco-2 = Caco-2 permeability; assay type: in vitro ADME; conditions: Caco-2 assay
Aqueous solubility = assay type: physicochemical
P-gp = P-gp (Homo sapiens, UniProt P08183); test: MDCK-MDR1 permeability; assay type: in vitro ADME
P-gp, sequence (P08183 whole entry): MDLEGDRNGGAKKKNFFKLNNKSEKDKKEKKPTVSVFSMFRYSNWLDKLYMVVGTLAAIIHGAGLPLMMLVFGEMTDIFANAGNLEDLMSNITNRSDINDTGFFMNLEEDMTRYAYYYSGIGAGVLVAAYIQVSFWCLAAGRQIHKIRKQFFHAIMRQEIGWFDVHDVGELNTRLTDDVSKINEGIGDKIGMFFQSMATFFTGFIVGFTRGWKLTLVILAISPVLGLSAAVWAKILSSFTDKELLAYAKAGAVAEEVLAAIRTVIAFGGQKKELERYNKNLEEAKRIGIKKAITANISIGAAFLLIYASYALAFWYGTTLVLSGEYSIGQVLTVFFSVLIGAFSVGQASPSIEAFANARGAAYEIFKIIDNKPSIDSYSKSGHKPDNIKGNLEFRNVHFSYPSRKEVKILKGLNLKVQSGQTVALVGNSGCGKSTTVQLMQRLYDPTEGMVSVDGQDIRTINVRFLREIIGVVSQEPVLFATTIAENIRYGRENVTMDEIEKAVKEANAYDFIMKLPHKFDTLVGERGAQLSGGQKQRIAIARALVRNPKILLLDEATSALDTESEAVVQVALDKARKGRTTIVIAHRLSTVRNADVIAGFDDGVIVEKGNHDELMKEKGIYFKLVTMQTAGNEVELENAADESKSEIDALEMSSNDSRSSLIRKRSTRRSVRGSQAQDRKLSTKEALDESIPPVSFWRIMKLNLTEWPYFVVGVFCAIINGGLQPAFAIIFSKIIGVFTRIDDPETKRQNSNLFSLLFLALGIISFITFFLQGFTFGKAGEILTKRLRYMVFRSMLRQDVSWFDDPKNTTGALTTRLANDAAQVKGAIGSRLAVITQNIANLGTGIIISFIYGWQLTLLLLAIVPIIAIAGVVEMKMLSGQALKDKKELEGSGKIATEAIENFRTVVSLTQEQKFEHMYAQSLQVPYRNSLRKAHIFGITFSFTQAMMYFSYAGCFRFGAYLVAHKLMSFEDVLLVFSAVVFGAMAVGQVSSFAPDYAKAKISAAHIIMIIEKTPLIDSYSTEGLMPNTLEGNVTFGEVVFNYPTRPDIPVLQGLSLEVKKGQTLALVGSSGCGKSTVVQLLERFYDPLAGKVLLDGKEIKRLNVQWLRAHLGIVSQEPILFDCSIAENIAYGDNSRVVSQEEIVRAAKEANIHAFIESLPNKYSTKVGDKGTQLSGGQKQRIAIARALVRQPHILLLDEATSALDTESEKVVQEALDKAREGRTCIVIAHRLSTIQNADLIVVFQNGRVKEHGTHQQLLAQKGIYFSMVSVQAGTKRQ

pKa = assay type: physicochemical
Tregs [4] = conditions: dogs; efficacious treatment; cited from earlier work
MALT1 [5] = conditions: cited from earlier work
Tregs [6] = conditions: rats; efficacious treatment; cited from earlier work
B16.F10 = test: In vivo tumor growth, B16.F10 syngeneic tumor model; parameters: species or system C57BL/6J mice; conditions: combination with anti-PD-1
How it was run: (§1)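 Mice were 6-week-old male C57BL/6J, n = 10 per cohort. Tumor cells were trypsinized and spun 400g for 5 min, then put into the right hind flank: MC38 1 × 10^6 in 50:50 Cultrex:PBS, D4M.3A 1 × 10^6 in PBS, B16.F10 0.5 × 10^6 in HBSS. Test compound given once daily IP or by oral gavage from day 7 (B16.F10), 8 (MC38) or 9 (D4M.3A). Anti-PD-1, 200 μg IP ×3, every other day, 6 h after compound. Caliper volume = w² × l/2. Two-way ANOVA/Bonferroni on last treatment day.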

[7] = Plasma and tumor pharmacokinetics at steady-state in D4M.3A tumor-bearing mice; assay type: in vivo, C57BL/6J mice; conditions: 64 mg/kg/day oral, steady-state after 21 days
How it was run: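 Male C57BL/6J mice bearing D4M.3A tumors were pretreated for 21 days with the test compound (succinate salt) at 64 mg/kg orally. Plasma and tumor drug concentrations were then measured at steady state.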

tumor-infiltrating Tregs = test: Flow cytometry of tumor-infiltrating Tregs in D4M.3A-injected mice; assay type: in vivo, C57BL/6J mice; conditions: combination therapy with anti-PD-1; D4M.3A tumors; mean ± SEM; pooled MPT-0118 and MPT-0308 (n = 16)
D4M.3A = test: In vivo tumor growth, D4M.3A syngeneic tumor model; parameters: species or system C57BL/6J mice; conditions: for tumor growth, comparison of both salt forms: 32 mg/kg IP, QD, D4M.3A tumor-challenged mice, with and without anti-PD-1; for tumor growth, combination effect: combination with anti-PD-1, D4M.3A model; for tumor growth response: monotherapy, poorly immunogenic D4M.3A model, high doses of MPT-0118 or MPT-0308
How it was run: as §1

PDOTS = test: Viability of patient-derived organotypic tumor spheroids; assay type: cell-based, human; conditions: 5 μM in combination with anti-PD-1, + αIFNγ 10 μg/mL
How it was run: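 Colorectal cancer and melanoma resection samples were made into organotypic spheroids that kept their native immune cells. These were embedded in collagen in a 3D microfluidic device and cultured 5–7 days in DMEM with the test compound (3–5 μM). Arms were ± pembrolizumab 250 μg/mL, each ± anti-human IFNγ 10 μg/mL. Viability was measured by Hoechst 33342/propidium iodide imaging (45 min, 37 °C, 5% CO2) as live cell area. Results were given as percent change versus untreated control.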

circulating Tregs = test: Circulating Treg frequencies in non-tumor-bearing rats; assay type: in vivo, Harlan Sprague Dawley rats; conditions: 30 mg/kg orally, daily, 15 days; female rats; vs vehicle
How it was run: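 Female Harlan Sprague Dawley rats, non-tumor-bearing, received the test compound at 30 mg/kg orally once daily for 15 days, with a vehicle group (n = 5 per cohort). Blood was drawn from the same animals on days −1, 3, 5, 7, 10 and 14. After red cell lysis, samples got viability dye, CD3/CD4/CD8/CD25 surface staining, fixation and permeabilization, and FoxP3 staining. Tregs (CD3+CD4+CD8α−FoxP3+) were counted as % of CD4+ cells and normalized to day −1 (100%). Unpaired t test per time point […].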

MC38 MDOTS = test: Viability of MC38 MDOTS; assay type: cell-based, mouse; conditions: day 6
How it was run: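 MC38-derived spheroids kept their resident immune cells. They were mixed with collagen, loaded into the central gel region of a 3D microfluidic device, and set for 30 min at 37 °C. They were then hydrated with DMEM containing test compound 3 μM ± anti-mouse IFNγ 10 μg/mL, or anti-IFNγ alone, for 6 days. Viability was read by Hoechst 33342/propidium iodide staining (45 min, 37 °C, 5% CO2) and fluorescence imaging of total cell area per dye. Live signal was expressed as percent or log2 fold change versus control.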

MALT1 [8] = biological target: T1, MALT1 (Mus musculus, UniProt Q2TBA3); test: MALT1-cleaved CYLD-ct flow cytometry assay in murine CD4+ T cells; assay type: cell-based; conditions: for MALT1 inhibition: murine CD4+ T cells
T1 sequence (Q2TBA3 1-832): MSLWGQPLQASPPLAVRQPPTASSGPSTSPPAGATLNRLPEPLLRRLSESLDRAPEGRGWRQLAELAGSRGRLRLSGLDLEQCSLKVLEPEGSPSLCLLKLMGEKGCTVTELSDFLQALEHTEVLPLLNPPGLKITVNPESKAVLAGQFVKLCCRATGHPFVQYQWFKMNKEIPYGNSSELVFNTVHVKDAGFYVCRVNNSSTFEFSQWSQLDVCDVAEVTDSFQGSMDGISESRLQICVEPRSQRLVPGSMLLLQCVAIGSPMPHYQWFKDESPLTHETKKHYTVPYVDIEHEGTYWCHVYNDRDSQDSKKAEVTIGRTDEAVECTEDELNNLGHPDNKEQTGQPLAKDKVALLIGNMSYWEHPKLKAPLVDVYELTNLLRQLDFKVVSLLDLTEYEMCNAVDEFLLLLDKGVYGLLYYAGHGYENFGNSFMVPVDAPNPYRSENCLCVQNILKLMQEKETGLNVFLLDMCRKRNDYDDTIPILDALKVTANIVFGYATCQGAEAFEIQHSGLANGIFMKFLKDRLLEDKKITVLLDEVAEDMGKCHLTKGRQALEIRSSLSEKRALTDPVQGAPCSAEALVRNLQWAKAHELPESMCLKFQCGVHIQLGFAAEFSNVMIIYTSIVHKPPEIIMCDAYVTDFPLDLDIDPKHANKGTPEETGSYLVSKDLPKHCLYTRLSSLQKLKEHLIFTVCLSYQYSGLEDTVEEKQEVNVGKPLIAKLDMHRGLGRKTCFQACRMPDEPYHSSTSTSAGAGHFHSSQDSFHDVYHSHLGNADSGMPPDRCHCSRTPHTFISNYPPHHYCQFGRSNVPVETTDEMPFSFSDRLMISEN
How it was run: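 Murine CD4+ T cells were treated with a dose titration of the test compound or DMSO, then stimulated with PMA plus ionomycin. MALT1 activity was read by flow cytometry as the CYLD C-terminal cleavage product. Detection used the in-house neoepitope monoclonal 25F10, which recognizes both human and mouse cleaved CYLD. Median fluorescence intensity was compared with DMSO-treated cells. n = 3, mean ± SEM.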

[9] = test system: D4M.3A murine melanoma tumor spheroids; test: Viability of cell-line-derived D4M.3A tumor spheroids; assay type: cell-based, mouse; conditions: doses up to 10 μM; day 4
How it was run: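 D4M.3A cell-line-derived tumor spheroids were embedded in collagen in a 3D microfluidic device (gel set 30 min, 37 °C). They were cultured in DMEM with the test compound at 0.3–10 μM for 4 days. Live/dead staining used Hoechst 33342/propidium iodide (45 min, 37 °C, 5% CO2), followed by fluorescence imaging and total raw cell area per dye. Live signal was expressed as percent change or log2 fold change relative to untreated control.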

MC38 = test: In vivo tumor growth, MC38 syngeneic tumor model; parameters: species or system C57BL/6J mice
How it was run: as §1

SMILES: CN1CCCC(CN2c3ccccc3Sc3ccccc32)C1 (racemic) [mepazine racemate, mepazine]
- Treg frequencies in peripheral blood (Tregs [1]): no effect

SMILES: CN1CCC[C@H](CN2c3ccccc3Sc3ccccc32)C1 [(S)-mepazine]
- Tmax [2]: ≤ 2 h
- logP [3]: 5.29
- mean apparent AB permeability coefficient (Caco-2): 13.73 ± 0.15 × 10^−6 cm/s
- solubility (in words) (Aqueous solubility): apparent pH-dependent solubility
- P-gp substrate (P-gp): not a P-gp substrate
- pKa (pKa): 9.2

SMILES: CO[C@@H](C)c1c(NC(=O)Nc2ccnc(C(F)(F)F)c2)cnc2cc(Cl)nn12 [MLT-943]
- Treg numbers (Tregs [4]): rapid reduction of Tregs
- IC50 (MALT1 [5]): < 10 nM
- Treg numbers (Tregs [6]): rapid reduction of Tregs
- pathology developing after Treg reduction (Tregs [6]): reversible immune dysregulation, polyendocrinopathy, enteropathy, X-linked (IPEX)-like pathology

SMILES: CN1CCC[C@H](CN2c3ccccc3Sc3ccccc32)C1.O=C(O)CCC(=O)O [MPT-0118, (S)-mepazine succinate]
- tumor growth, combination effect (B16.F10): clear synergy
- peak concentrations in mouse plasma [7]: ≤ 1.3 µM
- drug concentrations in tumor tissue ([7]; over the following 24 hours): 3000 to 10000 nM
- frequency of IFNγ+ Tregs (percentage of total tumor-infiltrating Tregs) (tumor-infiltrating Tregs): 8.9 ± 1.01%
- tumor growth, comparison of both salt forms (D4M.3A): comparable effects on tumor growth
- tumor growth, combination effect (D4M.3A): clear synergy
- tumor growth response (D4M.3A): consistently responded
- effects on PDOTS with anti-IFNγ neutralizing antibody (PDOTS): reversed
- circulating Treg frequencies (circulating Tregs): No change; also recorded: no effect

SMILES: CN1CCC[C@H](CN2c3ccccc3Sc3ccccc32)C1.Cl [MPT-0308, (S)-mepazine hydrochloride]
- tumor growth, combination effect (B16.F10): clear synergy
- frequency of IFNγ+ Tregs (percentage of total tumor-infiltrating Tregs) (tumor-infiltrating Tregs): 8.9 ± 1.01%
- antitumor activity in MDOTS with anti-IFNγ neutralizing antibody (MC38 MDOTS; 3 μM + anti-mouse IFNγ 10 μg/mL): reversed
- antitumor activity in MDOTS (MC38 MDOTS; 3 μM): active
- MALT1 inhibition (MALT1 [8]; 3 μM): roughly 75%
- MALT1 inhibition (MALT1 [8]; 10 μM): ~95%
- IC50 (MALT1 [8]; read-out: IC50 (MALT1-cleaved CYLD-ct), murine splenic CD4+ T cells stimulated with PMA/ionomycin): 1130 nM
- tumor growth, comparison of both salt forms (D4M.3A): comparable effects on tumor growth
- tumor growth, combination effect (D4M.3A): clear synergy
- tumor growth response (D4M.3A): consistently responded
- viability of tumor spheroids lacking immune cells and tumor stroma [9]: not affected
- tumor growth, combination effect (MC38; high dose in combination with anti-PD-1, MC38 model): additive effect
- tumor growth (MC38; monotherapy, immunogenic MC38 model): significant inhibition of tumor growth
